This note sets out measurements from ChEMBL document CHEMBL1154414, “In vitro and in vivo activities of T-705 against arenavirus and bunyavirus infections” (Antimicrob Agents Chemother, 2007).

As a reminder, the EC90 is the concentration needed for an effect of 90%. For orientation: EC50 means the concentration giving half of the maximal effect. A high value points to a less potent agent.

Active and inactive are the calls of the source. No cut-off for these calls is given here.

Assay [1] deals with Punta Toro virus. The experiment in a line: Antiviral activity against Punta Toro virus Adames infected Syrian golden hamster assessed as mean viral titer per 0.1 g of liver at 15 mg/kg, po twice daily administered 4 hrs before viral challenge measured on day 4 of viral infection. Format: functional.
The test system of assay [2] is Punta Toro virus. The experiment in a line: Antiviral activity against Punta Toro virus Adames infected Syrian golden hamster assessed as animals with detectable virus level in liver at 15 mg/kg, po twice daily administered 4 hrs before viral challenge measured on day 4 of viral infection. Format: functional.
The test system of assay [3] is Punta Toro virus. The experiment in a line: Antiviral activity against Punta Toro virus Adames infected Syrian golden hamster assessed as mean viral titer per 0.1 mL of serum at 60 mg/kg, po twice daily administered 4 hrs before viral challenge measured on day 4 of viral infection. The format is functional.
Assay [4] has as its system Punta Toro virus. The experiment in a line: Antiviral activity against 500 PFU Punta Toro virus Adames infected C57BL/6 mouse assessed as mean serum ALT levels at 10 mg/kg, po twice daily administered 4 hrs before viral challenge measured on day 3 of viral infection. The format is functional. The essentials:
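Subcutaneous PTV infection was followed by oral gavage twice daily with drug suspended in 0.4% CMC. Serum was collected from 5 sacrificed mice per group (10 placebo) on day 3 or 4. ALT activity was measured by kinetic assay, and sham-infected mice set the baselines.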

The subject of another assay is La Crosse virus. Description: Antiviral activity against La Crosse virus assessed as reduction of 1 log10 unit viral titer yields after 3 to 5 days. Format: functional.
Assay [5] relates to Sandfly fever Naples virus. Description: Antiviral activity against Sandfly fever Naples virus assessed as reduction of 1 log10 unit viral titer yields after 3 to 5 days. Format: functional.
For assay [6], the system named is Punta Toro virus. Description: Antiviral activity against 500 PFU Punta Toro virus Adames infected C57BL/6 mouse assessed as mean day of death at 75 mg/kg, po twice daily for 5 days administered 4 hrs before viral challenge. The format is functional. The essentials: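 Groups of 15 mice (25–30 placebo) were inoculated subcutaneously with PTV. Drug in 0.4% carboxymethylcellulose was given by oral gavage twice daily.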

Assay [7] has as its system Punta Toro virus. Description: Antiviral activity against 500 PFU Punta Toro virus Adames infected C57BL/6 mouse assessed as animals with detectable virus level in liver at 100 mg/kg, po twice daily administered 4 hrs before viral challenge measured on day 4 of viral infection. The format is functional. Summed up: (§1)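 T-705 was suspended in 0.4% carboxymethylcellulose and given by oral gavage twice daily. Mice were infected subcutaneously with PTV. Five mice per group (10 placebo) were sacrificed on day 3 or 4. Liver homogenate or serum was serially diluted onto triplicate LLC-MK2 monolayers, and CPE was read at 6–8 days. The detection limit was 2.8 log10 CCID50 per 0.1 g liver or 0.1 ml serum.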

Assay [8] relates to Punta Toro virus. Description: Antiviral activity against 500 PFU Punta Toro virus Adames infected C57BL/6 mouse assessed as mean viral titer per 0.1 mL of serum at 50 mg/kg, po twice daily administered 4 hrs before viral challenge measured on day 4 of viral infection. Format: functional. The essentials: (§2)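 Mice were infected subcutaneously with PTV and dosed by oral gavage twice daily; 5 per group (10 placebo) were killed on day 3 or 4. Liver homogenate or serum was serially diluted onto triplicate LLC-MK2 monolayers, and CPE was read 6–8 days later. 50% endpoints gave log10 CCID50 per 0.1 g liver or 0.1 ml serum. Detection range was 2.8–9.5; undetectable samples were assigned <2.8.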

Assay [9] has as its system Pichinde virus. The experiment in a line: Antiviral activity against Pichinde virus An 4763 infected Syrian golden hamster assessed as inhibition of liver damage at 20 mg/kg, po twice daily for 7 days administered 24 hrs post viral-challenge measured on day 7 of viral infection. Format: functional, organism-based. Set-up: dose 20 mg/kg.
The next assay relates to Influenza A virus. Description: Antiviral activity against influenza A virus. Format: functional, organism-based.
The test system of assay [10] is Punta Toro virus. Description: Antiviral activity against Punta Toro virus Adames infected Syrian golden hamster assessed as mean serum ALT levels at 60 mg/kg, po twice daily administered 4 hrs before viral challenge measured on day 4 of viral infection. The format is functional.
The test system of another assay is Tacaribe virus. Description: Antiviral activity against Tacaribe virus TRVL11573 assessed as reduction of 1 log10 unit viral titer yields after 7 to 8 days. Format: functional. As to conditions: Mammarenavirus tacaribeense.
Assay [11] concerns Pichinde virus. Description: Antiviral activity against Pichinde virus An 4763 infected Syrian golden hamster assessed as survival at 60 mg/kg, po twice daily for 7 days administered 4 hrs before viral-challenge. Format: functional.
In assay [12] the test system is Pichinde virus. The experiment in a line: Antiviral activity against Pichinde virus An 4763 infected Syrian golden hamster assessed as mean day of death at 15 mg/kg, po twice daily for 7 days administered 4 hrs before viral-challenge. Format: functional.
Assay [13] relates to Pichinde virus. Description: Antiviral activity against Pichinde virus An 4763 infected Syrian golden hamster assessed as mean viral titer per 0.1 g of liver at 30 mg/kg, po twice daily for 7 days administered 4 hrs before viral-challenge measured on day 7 of viral infection. The format is functional.
In assay [14] the test system is Pichinde virus. Description: Antiviral activity against Pichinde virus An 4763 infected Syrian golden hamster assessed as mean viral titer per 0.1 mL of serum at 60 mg/kg, po twice daily for 7 days administered 4 hrs before viral-challenge measured on day 7 of viral infection. Format: functional.
The test system of assay [15] is Pichinde virus. Description: Antiviral activity against Pichinde virus An 4763 infected Syrian golden hamster assessed as mean viral titer per 0.1 mL of serum at 30 mg/kg, po twice daily for 7 days administered 4 hrs before viral-challenge measured on day 7 of viral infection. The format is functional.
Assay [16] concerns Pichinde virus. Description: Antiviral activity against Pichinde virus An 4763 infected Syrian golden hamster assessed as mean viral titer per 0.1 mL of serum at 15 mg/kg, po twice daily for 7 days administered 4 hrs before viral-challenge measured on day 7 of viral infection. The format is functional.
Assay [17] concerns Pichinde virus. Description: Antiviral activity against Pichinde virus An 4763 infected Syrian golden hamster assessed as mean serum ALT levels at 60 mg/kg, po twice daily for 7 days administered 4 hrs before viral-challenge measured on day 7 of viral infection. Format: functional.
For assay [18], the system named is Punta Toro virus. The experiment in a line: Antiviral activity against 500 PFU Punta Toro virus Adames infected C57BL/6 mouse assessed as mean viral titer per 0.1 mL of serum at 25 mg/kg, po twice daily administered 4 hrs before viral challenge measured on day 4 of viral infection. Format: functional. Summed up:
as §2

The test system of assay [19] is Punta Toro virus. The experiment in a line: Antiviral activity against 500 PFU Punta Toro virus Adames infected C57BL/6 mouse assessed as animals with detectable virus level in serum at 50 mg/kg, po twice daily administered 4 hrs before viral challenge measured on day 4 of viral infection. Format: functional. Summed up: as §1
Assay [20] relates to Punta Toro virus. Description: Antiviral activity against 500 PFU Punta Toro virus Adames infected C57BL/6 mouse assessed as animals with detectable virus level in serum at 25 mg/kg, po twice daily administered 4 hrs before viral challenge measured on day 4 of viral infection. Format: functional. The essentials: as §1
The subject of assay [21] is Punta Toro virus. Description: Antiviral activity against 500 PFU Punta Toro virus Adames infected C57BL/6 mouse assessed as mean serum ALT levels at 50 mg/kg, po twice daily administered 4 hrs before viral challenge measured on day 4 of viral infection. Format: functional. Summed up: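 C57BL/6 mice received subcutaneous PTV, then oral gavage twice daily for 5–7 days. T-705 was given in 0.4% CMC and ribavirin in saline. Five mice per group (10 placebo) were killed on day 3 or 4, and serum was collected. ALT activity was measured by kinetic assay. Three sham-infected mice set baselines.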

The test system of assay [22] is Pichinde virus. The experiment in a line: Antiviral activity against Pichinde virus An 4763 infected Syrian golden hamster assessed as survival at 20 mg/kg, po twice daily for 7 days administered 72 hrs post viral-challenge. The format is functional.
Assay [23] relates to Pichinde virus. Description: Antiviral activity against Pichinde virus An 4763 infected Syrian golden hamster assessed as animals with detectable virus level in serum at 40 mg/kg, po twice daily for 7 days administered 4 hrs before viral-challenge measured on day 7 of viral infection. Format: functional.

As for `NC(=O)c1nc(F)cnc1O` [FAVIPIRAVIR], the log10CCID50 was above 6.9 in the assay with Punta Toro virus [1]; below 3.8 in the assay on Punta Toro virus [3]; below 3.1 in the assay on Punta Toro virus [8]; 6.4 in the assay on Pichinde virus [13]; below 2.8 in the assay with Pichinde virus [14]; below 5.2 with Pichinde virus [15]. The values for the log10CCID50 with Pichinde virus [16] and in the assay on Punta Toro virus [18] were below 5.3 and below 3.3, respectively. Besides, the Activity in the assay on Punta Toro virus [2] is 100%; in the assay on Punta Toro virus [4] it was 501 IU/L; with Punta Toro virus [6], above 21 days; with Punta Toro virus [7] it was 0%; in the assay with Punta Toro virus [10] it was 17 IU/L; in the assay with Pichinde virus [11] it was 90%. Further, the Activity in the assay with Pichinde virus [12] was 11.1 days; in the assay with Pichinde virus [17], 23 IU/L; in the assay with Punta Toro virus [19] it was 10%; in the assay with Punta Toro virus [20] it was 20%; in the assay on Punta Toro virus [21], 41 IU/L. The EC90 with La Crosse virus came to 7 µM; in assay [5], 3 µM; in the assay on Tacaribe virus it was 6 µM. In the assay with Pichinde virus [9], the outcome was Active. In the assay with Influenza A virus, the EC50 came out at 0.083 µM.

Take `NC(=O)c1ncn([C@@H]2O[C@H](CO)[C@@H](O)[C@H]2O)n1` [RIBAVIRIN]: the Efficacy in the assay with Pichinde virus [22] is 60%. In the assay with Pichinde virus [23], the Activity came out at 40%.
